Measured values as given in PMC11522000 (Nature Microbiology, 2024).
≈ marks a conversion by molar mass, not a printed value. Where “and” joins values, the source holds several entries; their conditions need not be identical. Identical values can stand only once. Entries after “also recorded” stand apart in the source; their conditions may differ.

How the values were obtained:
C. parvum [1] = assay: Cytopathic effect; format: cell-based, Cryptosporidium parvum; details: for EC50: read-out: Cp CPE EC50, C. parvum, HCT-8, 48 h
In short: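 HCT-8 cells were grown at 37 °C, 5% CO2 in RPMI-1640 with 10% heat-inactivated FBS. Oocysts were excysted in 10 mM HCl/HBSS for 10 min at 37 °C, then in 2 mM sodium taurocholate in L-15/UltraCULTURE medium for 5 min. Infected cells were seeded onto pre-spotted compound (10-point, 3-fold dilution; DMSO and reference-inhibitor controls) and incubated 48 h. Cells were then lysed for a viability read-out, and concentration-response curves were fitted.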

HsPI(4)K = HsPI(4)K (Homo sapiens, UniProt Q9UBF8); assay: PI; format: biochemical; details: for IC50: HsPI(4)K IC50, 3 μM ATP
[2] = High-throughput equilibrium solubility; format: physicochemical; details: thermodynamic from solid
In short: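 Equilibrium solubility was measured by a miniaturized shake-flask method with HPLC quantification.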

PAMPA = format: in vitro ADME
[3] = MDCK Low Efflux permeability; format: in vitro ADME; details: dog
P-glycoprotein (MDR1) = assay: MDCK MDR1 permeability and efflux; format: in vitro ADME; details: dog
[4] = Hepatocytes metabolic stability; format: in vitro ADME; details: dog
In short: (§1)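 Test compound was incubated with liver microsomes or hepatocytes of each species, and parent depletion was quantified by LC-MS/MS. From this, in vitro half-life and intrinsic clearance were derived, along with predicted metabolic clearance and hepatic extraction ratio.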

[5] = Hepatocytes metabolic stability; format: in vitro ADME; details: human
In short: as §1

Plasma stability [6] = format: in vitro ADME; details: mouse
In short: (§2)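 Test compound was added to plasma and incubated at 37 °C in a shaking water bath, with samples taken at sequential timepoints. Samples were quenched with ice-cold acetonitrile and analysed by LC-MS/MS, and half-life was calculated from the depletion rate.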

Plasma stability [7] = format: in vitro ADME; details: rat
In short: as §2

Plasma protein binding = format: in vitro ADME; details: human
CYP2D6 = CYP2D6 (Homo sapiens, UniProt P10635); assay: CYP450 reversible inhibition; format: in vitro ADME
CYP2C9 = CYP2C9 (Homo sapiens, UniProt P11712); assay: CYP450 reversible inhibition; format: in vitro ADME
hNav1.5 = hNav1.5 (Homo sapiens, UniProt Q14524); assay: Patch clamp Nav1.5 Quattro; format: cell-based
In short: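 Each channel was stably expressed in HEK293 cells and tested by patch clamp with a 7-point concentration-response.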

[8] = test system: human peripheral blood lymphocytes; assay: In vitro human lymphocyte; format: cell-based; details: EDI048: near cytotoxic concentrations
In short: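 Lymphocytes came from pooled blood of two donors. The assay was run under GLP and OECD guidelines, and micronuclei were scored on slides by fluorescence microscopy.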

3T3 fibroblast cells = assay: In vitro 3T3 NRU phototoxicity test; format: cell-based
In short: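 This followed OECD 432. 3T3 fibroblasts in 96-well plates were exposed to a concentration range of test compound, up to its solubility limit in HBSS, and viability was read by neutral red uptake.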

[9] = Systemic exposure in the mouse efficacy studies; format: in vivo
C. parvum [10] = assay: Host cell invasion assay; format: cell-based, Cryptosporidium parvum; details: HCT-8, 3 h; EDI048 and KDU731 20 µM, wiskostatin 11.3 µM
In short: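 HCT-8 monolayers were 95–100% confluent. Compounds were added at twice the final concentration 1 h before infection with 50,000 primed oocysts per well. Plates were kept 3 h at 37 °C, 5% CO2, then washed with PBS-0.1% Tween 20, fixed in 4% PFA for 15 min at room temperature, permeabilized with 0.25% Triton X-100 and blocked in 4% BSA. Vacuoles were stained with fluorescein-VVL and nuclei with Hoechst, then imaged.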

Chain of HsPI(4)K (Q9UBF8 523-816 limits assumed): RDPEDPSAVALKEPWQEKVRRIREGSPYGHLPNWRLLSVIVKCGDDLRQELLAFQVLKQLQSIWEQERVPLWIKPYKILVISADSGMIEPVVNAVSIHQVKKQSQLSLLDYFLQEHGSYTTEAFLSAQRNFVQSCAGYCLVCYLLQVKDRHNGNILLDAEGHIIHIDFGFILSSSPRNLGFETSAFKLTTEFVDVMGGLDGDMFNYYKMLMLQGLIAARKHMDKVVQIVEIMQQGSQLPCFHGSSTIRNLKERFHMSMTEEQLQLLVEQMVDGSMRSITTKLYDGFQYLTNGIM
Chain of CYP2C9 (P11712 whole entry): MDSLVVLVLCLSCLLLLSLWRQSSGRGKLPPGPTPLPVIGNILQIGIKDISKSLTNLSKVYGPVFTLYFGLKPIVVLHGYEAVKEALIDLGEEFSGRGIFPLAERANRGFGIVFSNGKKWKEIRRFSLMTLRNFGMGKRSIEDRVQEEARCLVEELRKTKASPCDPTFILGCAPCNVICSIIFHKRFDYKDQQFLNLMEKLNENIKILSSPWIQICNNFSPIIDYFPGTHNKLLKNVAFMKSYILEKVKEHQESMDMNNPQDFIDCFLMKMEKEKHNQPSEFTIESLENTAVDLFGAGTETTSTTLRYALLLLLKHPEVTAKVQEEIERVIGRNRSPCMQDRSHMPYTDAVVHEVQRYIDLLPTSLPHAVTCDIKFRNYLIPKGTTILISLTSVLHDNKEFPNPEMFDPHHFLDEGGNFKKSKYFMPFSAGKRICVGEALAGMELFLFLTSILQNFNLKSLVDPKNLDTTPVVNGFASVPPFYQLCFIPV
Chain of hNav1.5 (Q14524 whole entry): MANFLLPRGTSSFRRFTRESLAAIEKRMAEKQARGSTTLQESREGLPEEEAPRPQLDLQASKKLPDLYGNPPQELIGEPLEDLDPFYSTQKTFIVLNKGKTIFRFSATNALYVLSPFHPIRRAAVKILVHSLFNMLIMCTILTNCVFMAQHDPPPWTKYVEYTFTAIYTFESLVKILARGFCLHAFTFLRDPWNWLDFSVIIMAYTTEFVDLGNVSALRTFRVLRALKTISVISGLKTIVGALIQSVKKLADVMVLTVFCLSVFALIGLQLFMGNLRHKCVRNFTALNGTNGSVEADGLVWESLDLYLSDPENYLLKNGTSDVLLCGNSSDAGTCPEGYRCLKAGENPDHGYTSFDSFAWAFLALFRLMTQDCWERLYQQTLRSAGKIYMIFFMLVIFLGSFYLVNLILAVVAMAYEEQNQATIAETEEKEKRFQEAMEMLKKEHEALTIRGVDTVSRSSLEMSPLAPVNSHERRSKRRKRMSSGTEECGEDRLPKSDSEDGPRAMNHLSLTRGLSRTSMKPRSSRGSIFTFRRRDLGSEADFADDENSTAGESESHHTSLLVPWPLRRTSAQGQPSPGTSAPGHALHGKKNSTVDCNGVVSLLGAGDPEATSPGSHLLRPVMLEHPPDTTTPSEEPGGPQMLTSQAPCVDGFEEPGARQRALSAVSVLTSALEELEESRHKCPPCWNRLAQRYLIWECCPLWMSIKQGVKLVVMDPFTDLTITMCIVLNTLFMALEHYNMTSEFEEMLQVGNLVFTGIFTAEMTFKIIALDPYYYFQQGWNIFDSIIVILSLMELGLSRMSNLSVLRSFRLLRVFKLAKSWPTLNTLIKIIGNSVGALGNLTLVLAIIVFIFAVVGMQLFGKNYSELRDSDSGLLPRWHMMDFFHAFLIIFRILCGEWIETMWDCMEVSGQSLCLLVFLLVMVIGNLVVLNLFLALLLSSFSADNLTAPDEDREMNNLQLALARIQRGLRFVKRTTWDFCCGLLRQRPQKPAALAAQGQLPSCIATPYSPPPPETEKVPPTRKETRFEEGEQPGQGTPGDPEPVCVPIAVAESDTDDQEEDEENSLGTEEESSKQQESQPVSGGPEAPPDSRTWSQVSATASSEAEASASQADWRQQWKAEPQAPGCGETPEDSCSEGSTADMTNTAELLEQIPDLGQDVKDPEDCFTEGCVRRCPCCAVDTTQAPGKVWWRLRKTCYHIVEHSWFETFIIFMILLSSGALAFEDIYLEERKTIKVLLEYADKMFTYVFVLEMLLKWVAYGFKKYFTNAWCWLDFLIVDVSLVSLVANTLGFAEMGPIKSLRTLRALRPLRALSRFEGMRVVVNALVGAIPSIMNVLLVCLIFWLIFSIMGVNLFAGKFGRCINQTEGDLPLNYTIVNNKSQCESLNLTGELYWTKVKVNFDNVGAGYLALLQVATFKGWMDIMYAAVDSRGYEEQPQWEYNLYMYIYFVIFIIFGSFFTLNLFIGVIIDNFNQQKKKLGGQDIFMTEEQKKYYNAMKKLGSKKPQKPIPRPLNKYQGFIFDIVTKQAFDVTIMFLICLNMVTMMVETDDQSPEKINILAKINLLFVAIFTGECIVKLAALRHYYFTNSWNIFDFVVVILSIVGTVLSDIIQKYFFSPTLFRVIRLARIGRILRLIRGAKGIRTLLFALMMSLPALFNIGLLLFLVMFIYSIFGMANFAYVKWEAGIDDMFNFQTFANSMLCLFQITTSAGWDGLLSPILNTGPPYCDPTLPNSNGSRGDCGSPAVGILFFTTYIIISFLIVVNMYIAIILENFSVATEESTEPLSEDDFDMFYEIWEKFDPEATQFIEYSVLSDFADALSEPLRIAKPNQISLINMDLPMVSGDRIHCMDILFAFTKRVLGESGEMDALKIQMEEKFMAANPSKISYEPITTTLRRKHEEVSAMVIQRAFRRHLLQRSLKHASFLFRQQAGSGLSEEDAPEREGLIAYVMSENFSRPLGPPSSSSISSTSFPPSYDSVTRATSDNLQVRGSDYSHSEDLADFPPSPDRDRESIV
Chain of CYP2D6 (P10635 whole entry): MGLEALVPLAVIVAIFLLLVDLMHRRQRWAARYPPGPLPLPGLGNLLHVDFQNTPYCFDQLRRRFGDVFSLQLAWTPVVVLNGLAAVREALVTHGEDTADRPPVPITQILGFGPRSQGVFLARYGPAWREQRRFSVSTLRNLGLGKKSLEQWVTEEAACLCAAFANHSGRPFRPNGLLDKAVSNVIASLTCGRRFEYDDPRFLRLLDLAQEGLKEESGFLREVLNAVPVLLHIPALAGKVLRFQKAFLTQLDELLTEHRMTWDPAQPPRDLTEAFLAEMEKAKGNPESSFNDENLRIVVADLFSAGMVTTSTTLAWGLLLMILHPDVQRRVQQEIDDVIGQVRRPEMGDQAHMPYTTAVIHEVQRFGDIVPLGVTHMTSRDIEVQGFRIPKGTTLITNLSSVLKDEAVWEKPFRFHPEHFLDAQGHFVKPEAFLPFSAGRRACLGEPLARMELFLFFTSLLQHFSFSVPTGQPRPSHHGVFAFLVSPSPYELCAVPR

SMILES: CNC(=O)c1ccc(-c2cnn3ccc(C(=O)N(C)c4ccc(Cl)c(C(=O)OC)c4)cc23)cc1 [EDI048, methyl 2-chloro-5-(N-methyl-3-(4-(methylcarbamoyl)phenyl)pyrazolo[1,5-a]pyridine-5-carboxamido)benzoate]
- EC50 (C. parvum [1]): 50 nM
- selectivity for Cryptosporidium PI(4)K over HsPI(4)K (HsPI(4)K): > 300 fold and 300 fold
- IC50 (HsPI(4)K): 1030 ± 470 nM
- solubility ([2]; FaSSIF, Solubility FaSSIF): 198 µM (≈ 94.4 µg/mL)
- solubility ([2]; pH 6.8, aqueous buffer, Solubility pH 6.8, pH 6.8): 54 µM (≈ 25.8 µg/mL)
- PAMPA (% calc fraction absorbed) (PAMPA): 97%
- Papp A→B [3]: 9.71 ×10⁻⁶ cm/s
- Papp A→B (P-glycoprotein (MDR1); MDCK-MDR1): 7.92 ×10⁻⁶ cm/s
- efflux ratio (P-glycoprotein (MDR1); MDCK-MDR1): 1.62
- Papp B→A (P-glycoprotein (MDR1); MDCK-MDR1, Permeability B–A, MDCK MDR1, basolateral to apical): 12.9 ×10⁻⁶ cm/s
- Hepatocytes ER [4]: 83%
- hepatocyte CLint ([4]; hepatocytes): 28.5 µL/min/1e6 cells
- half-life ([5]; hepatocytes): < 3 min
- hepatocyte CLint ([5]; hepatocytes): > 231 µL/min/1e6 cells
- half-life (Plasma stability [6]; Plasma T1/2, mouse plasma): 15.3 min
- half-life (Plasma stability [6]; Plasma T1/2, rodent plasma): 12 to 15 min
- half-life (Plasma stability [7]): 11.6 min
- fraction unbound (Plasma protein binding; plasma): 0.045
- IC50 (CYP2D6): > 25000 nM
- IC50 (CYP2C9): 2510 nM
- IC50 (hNav1.5): > 50000 nM
- In vitro Human lymphocyte MN induction [8]: Positive^d
- Phototoxicity (3T3 fibroblast cells): Negative
- Phototoxicity PIF value (3T3 fibroblast cells): 1.8
- systemic exposure ([9]; mouse, oral 1 and 3 mg kg^−1): no detectable EDI048 systemic exposure
- sporozoite invasion (C. parvum [10]): inactive; also recorded: does not affect sporozoite invasion

SMILES: CN(C(=O)c1ccn2ncc(-c3ccc(C(N)=O)cc3)c2c1)c1ccc(C#N)cn1 [KDU731, 3–(4-carbamoylphenyl)-N-(5-cyanopyridin-2-yl)-N-methylpyrazolo [1,5-a]pyridine-5-carboxamide, reference compound]
- EC90 (C. parvum [1]; Cryptosporidium parvum, HCT-8, read-out: approximate C. parvum CPE assay EC90): ~500 nM
- EC50 (C. parvum [1]): 100 nM
- IC50 (HsPI(4)K): 1930 ± 1080 nM
- solubility ([2]; FaSSIF): 48 µM (≈ 19 µg/mL)
- solubility ([2]; pH 6.8, aqueous buffer): 19 µM (≈ 7.53 µg/mL)
- PAMPA (% calc fraction absorbed) (PAMPA): 34.7%
- Papp A→B [3]: 12.1 ×10⁻⁶ cm/s
- Papp A→B (P-glycoprotein (MDR1); MDCK-MDR1): 1.95 ×10⁻⁶ cm/s
- Papp B→A (P-glycoprotein (MDR1); MDCK-MDR1): 15.5 ×10⁻⁶ cm/s
- efflux ratio (P-glycoprotein (MDR1); MDCK-MDR1): 7.93
- Hepatocytes ER [4]: 10%
- Hepatocytes ER [5]: 60%
- Hepatocytes clearance [5]: 12 μl/min/million cells
- half-life ([5]; hepatocytes): 57.9 min
- half-life (Plasma stability [6]): 85.2 min
- half-life (Plasma stability [7]): > 120 min
- % Plasma protein binding (Plasma protein binding): 79.1%
- IC50 (CYP2D6): > 50000 nM
- IC50 (CYP2C9): > 4800 nM
- IC50 (hNav1.5): > 50000 nM
- In vitro Human lymphocyte MN induction [8]: induce micronuclei; also recorded: Positive
- Phototoxicity (3T3 fibroblast cells): Negative
- Phototoxicity PIF value (3T3 fibroblast cells): 3.1
- AUC (time 0 to last timepoint) ([9]; mouse efficacy study, 10 mg kg^−1 oral): 2,982 nM h
- sporozoite invasion (C. parvum [10]): inactive
